Data taken from article PMC11864002 (Journal of Enzyme Inhibition and Medicinal Chemistry, 2025).
Where a chain is given by its changes, count along the chain named. “And” between values parts separate entries of the source, which are not always exact repeats. Equal entries are not always repeated.

How the values were obtained:
[1] = biological target: T1, MalA R400G (Saccharolobus solfataricus, UniProt D0KQM8, R400G); assay: Inhibition kinetics; type: biochemical, Saccharolobus solfataricus 98/2
T1 sequence (D0KQM8 1-700 R400G): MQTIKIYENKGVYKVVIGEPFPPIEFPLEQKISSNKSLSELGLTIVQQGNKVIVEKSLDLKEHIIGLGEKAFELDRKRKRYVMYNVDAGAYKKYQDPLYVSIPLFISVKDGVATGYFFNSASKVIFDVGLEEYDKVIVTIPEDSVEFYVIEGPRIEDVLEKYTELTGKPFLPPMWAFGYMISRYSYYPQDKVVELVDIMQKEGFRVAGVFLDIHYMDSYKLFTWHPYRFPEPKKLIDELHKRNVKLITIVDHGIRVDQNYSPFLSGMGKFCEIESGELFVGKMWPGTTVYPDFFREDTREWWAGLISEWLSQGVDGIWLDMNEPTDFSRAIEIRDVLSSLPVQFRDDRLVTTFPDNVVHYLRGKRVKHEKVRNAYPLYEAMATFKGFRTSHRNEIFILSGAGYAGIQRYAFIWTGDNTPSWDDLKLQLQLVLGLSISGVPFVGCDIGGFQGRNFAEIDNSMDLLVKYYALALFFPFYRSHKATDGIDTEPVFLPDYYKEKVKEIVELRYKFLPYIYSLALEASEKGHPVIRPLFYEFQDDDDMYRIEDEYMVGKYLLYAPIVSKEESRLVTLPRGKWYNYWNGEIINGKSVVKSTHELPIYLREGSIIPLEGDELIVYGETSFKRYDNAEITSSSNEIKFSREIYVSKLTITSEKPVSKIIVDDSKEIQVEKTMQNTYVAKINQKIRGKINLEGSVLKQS
Procedure, shortened: (§1)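 Inhibition kinetics at 85 °C under the standard pNP-α-D-Glc assay (100 mM sodium citrate pH 5.0; stopped with sodium carbonate, A420). Enzyme per reaction: R400H 26 µg, R400G 45 µg, wild type 0.9 µg. Inhibitor ranges: 1-DNJ 0.02–25.0 µM, acarbose 10.0–500 µM, NB-DNJ 0.5–25.0 µM.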

[2] = biological target: T2, MalA R400H (Saccharolobus solfataricus, UniProt D0KQM8, R400H); assay: IC50 determination on pNP-α-D-Glc, MalA R400H; type: biochemical, Saccharolobus solfataricus 98/2
T2 sequence (D0KQM8 1-700 R400H): T1 sequence (D0KQM8 1-700 R400G) with G400H
Procedure, shortened: (§2)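 Standard assay: 10 mM pNP-α-D-Glc in 100 mM sodium citrate pH 5.0, 85 °C, 2 min. Enzyme per reaction: WT 0.9 µg, R400H 26 µg, R400G 45 µg. Stopped on ice with sodium carbonate pH 10.2; A420 read at room temperature. Inhibitor ranges: 1-DNJ up to 5 mM, acarbose up to 9 mM, NB-DNJ up to 1 mM.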

[3] = biological target: T3, MalA wild-type (Saccharolobus solfataricus, UniProt D0KQM8); assay: IC50 determination on pNP-α-D-Glc, MalA wild-type; type: biochemical, Saccharolobus solfataricus 98/2
T3 sequence (D0KQM8 1-700): T1 sequence (D0KQM8 1-700 R400G) with G400R
Procedure, shortened: as §2

[4] = biological target: T2, MalA R400H; assay: Differential scanning fluorimetry with inhibitors/NAC, MalA R400H; type: binding, Saccharolobus solfataricus 98/2
Procedure, shortened: (§3)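 His-tagged MalA (WT, R400G or R400H) was expressed in E. coli BL21(DE3) RIL, heat-fractionated at 70 °C and Ni-purified. Each enzyme ([…]) was mixed with SYPRO Orange in 0.2 M sodium citrate pH 5.0, sodium phosphate pH 7.0 or sodium borate pH 8.5, in triplicate. Held 10 min at 25 °C, scanned 25–95 °C ([…]), then held 10 min. Ligands: 1-DNJ or NB-DNJ 0.1/0.8 mM, acarbose 0.4/1.0 mM, NAC 10/30 mM. Tm fitted on normalised fluorescence; SD from […] replicates.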

[5] = biological target: T3, MalA wild-type; assay: Inhibition kinetics; type: biochemical, Saccharolobus solfataricus 98/2
[6] = biological target: T4, MalA WT (Saccharolobus solfataricus, UniProt D0KQM8); assay: Differential scanning fluorimetry with inhibitors/NAC, MalA WT; type: binding, Saccharolobus solfataricus 98/2
T4 sequence (D0KQM8 1-700): T1 sequence (D0KQM8 1-700 R400G) with G400R
Procedure, shortened: as §3

[7] = tested on: recombinant GAA; conditions: cited from earlier work
[8] = biological target: T1, MalA R400G; assay: Differential scanning fluorimetry with inhibitors/NAC, MalA R400G; type: binding, Saccharolobus solfataricus 98/2
Procedure, shortened: as §3

[9] = biological target: T2, MalA R400H; assay: Inhibition kinetics; type: biochemical, Saccharolobus solfataricus 98/2
Procedure, shortened: as §1

[10] = biological target: T1, MalA R400G; assay: IC50 determination on pNP-α-D-Glc, MalA R400G; type: biochemical, Saccharolobus solfataricus 98/2
Procedure, shortened: as §2

[11] = tested on: α-glucosidase from rice; assay: Differential scanning fluorimetry with NAC, α-glucosidase from rice; type: binding; conditions: GH31 GAA from rice, Figure S7
Procedure, shortened: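 Rice α-glucosidase (type V, 2.5 µg) in 0.2 M sodium borate pH 8.0 with SYPRO Orange, in triplicate, with NAC present. Thermal scan 25–95 °C in 1 °C increments every 0.5 min. Fluorescence normalised to each scan's maximum. Tm calculated per Niesen by curve fitting.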

[12] = tested on: recombinant GAA; conditions: 10 mM NAC; cited from earlier work
[13] = tested on: COS-7 cells; conditions: transiently expressed in COS-7 cells, substrate MU-α-D-Glc; cited from earlier work
[14] = Melting temperature of the enzymes by differential scanning fluorimetry; type: physicochemical; conditions: for Tm: DSF
Procedure, shortened: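 Recombinant human GAA (2.5 µg) with SYPRO Orange in 150 mM NaCl plus 50 mM sodium phosphate pH 7.4 or 50 mM sodium acetate, in triplicate. Scanned 25–95 °C in 1 °C increments every 1 min. Fluorescence normalised to each scan's maximum. Tm derived per Niesen by curve fitting.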

| Molecule | Ki [1] [µM] | IC50 [2] [µM] | IC50 [3] [µM] | Tm MalA R400H ([4]; 0.1 mM inhibitor) [°C] | Tm MalA R400H ([4]; 0.8 mM inhibitor) [°C] | Ki [5] [µM] | Tm MalA WT ([6]; 0.1 mM inhibitor) [°C] | Tm MalA WT ([6]; 0.8 mM inhibitor) [°C] | IC50 [7] [µM] | Tm MalA R400G ([8]; 0.1 mM inhibitor) [°C] | Tm MalA R400G ([8]; 0.8 mM inhibitor) [°C] | Ki [9] [µM] | IC50 [10] [µM] | also measured |
| --- | --- | --- | --- | --- | --- | --- | --- | --- | --- | --- | --- | --- | --- | --- |
| OC[C@H]1NC[C@H](O)[C@@H](O)[C@@H]1O [1-DNJ, 1-deoxynojirimycin] | 1.4 | 30 ± 2.3 | 0.1 ± 0.01 | 65.5 ± 0.2 | 64.1 ± 0.1 | 0.009 | 84.1 ± 0.5 | 87.1 ± 0.3 | 20 | 66.4 ± 0.2 | 67.5 ± 0.3 | 2.2 | 224 ± 41 |  |
| C[C@H]1O[C@H](O[C@H]2[C@H](O)[C@@H](O)[C@@H](O[C@H]3[C@H](O)[C@@H](O)C(O)O[C@@H]3CO)O[C@@H]2CO)[C@H](O)[C@@H](O)[C@@H]1N[C@H]1C=C(CO)[C@@H](O)[C@H](O)[C@H]1O (some centres unmarked) [Acarbose, acarbose] | 23 | 830 ± 91.5 | 20.2 ± 0.9 |  |  | 0.98 |  |  |  |  |  | 72 | 912 ± 67.5 | Tm MalA R400H ([4]; 0.4 mM inhibitor): 64.2 ± 0.1 °C; Tm MalA R400H ([4]; 1.0 mM inhibitor): 64.2 ± 0.2 °C; Tm MalA WT ([6]; 0.4 mM inhibitor): 79.1 ± 0.9 °C; ΔTm ([6]; 0.4 mM inhibitor, vs no inhibitor): +2.0 °C; Tm MalA WT ([6]; 1.0 mM inhibitor): 79.8 ± 0.7 °C; Tm MalA R400G ([8]; 0.4 mM inhibitor): 65 ± 0.04 °C; Tm MalA R400G ([8]; 1.0 mM inhibitor): 65 ± 0.1 °C |
| CC(=O)N[C@@H](CS)C(=O)O [NAC, N-acetylcysteine] |  |  |  |  |  |  |  |  |  |  |  |  |  | stabilising effect [11]: no stabilising effect; Tm MalA R400H ([4]; 10 mM NAC): 64.9 ± 0.03 °C; Tm MalA R400H ([4]; 30 mM NAC): 67.7 ± 0.13 °C; increase of Tm [12]: 10.5 ± 0.5 °C and 10.5 °C; Tm MalA WT ([6]; 10 mM NAC): 75.8 ± 0.86 °C; Tm MalA WT ([6]; 30 mM NAC): 79.6 ± 0.54 °C; Tm MalA R400G ([8]; 10 mM NAC): 65.5 ± 0.04 °C; Tm MalA R400G ([8]; 30 mM NAC): 67.3 ± 0.11 °C |
| CCCCN1C[C@H](O)[C@@H](O)[C@H](O)[C@H]1CO [NB-DNJ, N-butyldeoxynojirimycin] | 0.13 | 5.7 ± 0.21 | 1.7 ± 0.2 | 64.7 ± 0.4 | 61.7 ± 0.1 | 0.13 | 86 ± 0.7 | 85.1 ± 0.6 | 158 | 65.6 ± 0.2 | 63.5 ± 0.1 | 0.7 | 55 ± 6.62 | Ki fold higher than WT ([9]; R400H vs MalA WT): 5.4 fold |
| R600H: pathogenic human GAA mutant transiently expressed in COS-7 cells |  |  |  |  |  |  |  |  |  |  |  |  |  | activity compared to GAA wild-type [13]: less than 2% |
| recombinant GAA: recombinant human lysosomal acid α-glucosidase |  |  |  |  |  |  |  |  |  |  |  |  |  | Tm ([14]; pH 4.0): 53.7 ± 0.2 °C; Tm ([14]; pH 7.4): 47.9 ± 0.7 °C; Tm difference, less than MalA WT at pH 8.5 ([14]; GAA at pH 4.0): 23.3 °C; Tm difference, less than MalA WT at pH 8.5 ([14]; GAA at pH 7.4): 29.1 °C |
